DDE Tn7 FP inh – inhibitors of Tn7 peptide binding to human fibrin DD(E); P02675; FP displacement of FITC-Tn7 peptide from fibrin DD(E); 0% = median of compound wells per plate; inhibition, % at 8.3 µM; 370,000 compounds, 0.13% hits;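 active = inhibition above the mean of compounds falling within the control limits plus 3 SD of them, cut at about 14% in these data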
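Assay system: Human fibrin DD(E) protein | Medium: Tris buffer with calcium and detergent, pH 7.8 | Reagent: 0.1 µM fluorescent Tn7 | Compound dosing: Single point at 8.3 µM | Times: 10 min preincubation, 3 h with tracer, room temperature | Detection: Fluorescence polarization of the labelled Tn7 tracer | Controls: Aha-Tn7 high control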
ARNT TACC3 PPI – disrupts binding between human ARNT and TACC3; Q9Y6A5; AlphaScreen His-ARNT PAS-B/GST-TACC3 binding, luminescence; TACC3 fragment carries E629A point mutation; inhibition, % at 9.99 µM; 390,000 compounds, 0.66% hits;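 active = mean inhibition of replicates at least 50% and at least half of replicates each reaching 50%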
CAL PDZ FP-1 – human CAL PDZ-peptide interaction inhibition. inhibition, % at 20 µM. purified CAL PDZ, TMR-peptide fluorescence polarization, 1 h. 330,000 compounds, 0.02% hits. Q9HD26;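 active = highest replicate inhibition of at least 40%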
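material = purified tagged CAL PDZ domain construct (CerCALP) | buffer or medium = sodium phosphate/NaCl buffer pH 7.4 with TCEP, IgG, Thesit | reagent = TMR-labelled reporter peptide T*-PRC34 bound in PDZ groove | incubation = 1 h room-temperature incubation prior to read | measured by = fluorescence polarization (mP) | evaluation = percent inhibition from loss of millipolarization | control set = unlabelled peptide and DMSO controls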
GRK2 aptamer HTS – human GRK2 inhibition via aptamer displacement. bead flow cytometry, FAM-aptamer displacement from GRK2. 330,000 compounds, 0.59% hits. AID 488847. P25098. inhibition of aptamer binding, % at 10 µM;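 active = inhibition of aptamer binding above 40%, roughly 3 SD of noise, on plates passing a quality check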;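 note: median bead fluorescence of bound FAM aptamer so fluorescent compounds give negative values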
Target sequence (P25098 whole entry, looked up): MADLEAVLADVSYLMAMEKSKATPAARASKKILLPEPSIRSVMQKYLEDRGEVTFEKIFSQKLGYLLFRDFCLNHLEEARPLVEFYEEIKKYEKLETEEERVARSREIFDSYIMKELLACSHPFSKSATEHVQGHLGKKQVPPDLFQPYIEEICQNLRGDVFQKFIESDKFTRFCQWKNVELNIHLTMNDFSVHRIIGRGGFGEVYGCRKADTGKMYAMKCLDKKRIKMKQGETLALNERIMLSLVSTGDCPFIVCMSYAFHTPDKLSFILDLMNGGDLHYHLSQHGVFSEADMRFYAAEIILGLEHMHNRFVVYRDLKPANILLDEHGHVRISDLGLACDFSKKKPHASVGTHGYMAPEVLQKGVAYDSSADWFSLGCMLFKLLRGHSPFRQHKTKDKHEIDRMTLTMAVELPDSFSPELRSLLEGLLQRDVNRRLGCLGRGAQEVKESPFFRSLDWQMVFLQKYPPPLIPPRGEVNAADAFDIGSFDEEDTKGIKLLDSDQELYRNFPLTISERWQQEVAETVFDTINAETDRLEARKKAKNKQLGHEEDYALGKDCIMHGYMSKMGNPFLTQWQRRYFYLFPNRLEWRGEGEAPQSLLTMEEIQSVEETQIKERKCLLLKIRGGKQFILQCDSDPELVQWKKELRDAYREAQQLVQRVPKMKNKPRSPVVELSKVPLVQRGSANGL
CAL PDZ FP-2 – blocks peptide binding to the human CAL PDZ domain; Q9HD26; purified CAL PDZ, TMR-peptide fluorescence polarization, 1 h; inhibition, % at 24.9 µM; 300,000 compounds, 0.92% hits; AID 602252;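 active = mean inhibition of at least 30% with at least half of replicates also reaching 30%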
DDE Tn6 FP inh – inhibitors of Tn6 peptide binding to human fibrin DD(E) | Fibrin DD(E) TRITC-Tn6 fluorescence polarization displacement | inhibition, % at 8.3 µM | 370,000 compounds, 0.21% hits | AID 720509 | P02675;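 active = inhibition above a per-campaign cutoff: mean of compounds within control limits plus 3 SD, cut at about 15% in these data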
Large screens that a line does not name were inactive. An excerpt weighted towards active compounds, which were near 1.8% of everything screened.

Cc1c(C(=O)N2CCCCC2)c(S(=O)(=O)NCc2ccccc2Cl)c(C)n1C	CAL PDZ FP-2 38
COc1cc2c(cc1OC)CN(C(=S)Nc1ccccc1)CC2	none
Cc1[nH]c2ccccc2c1C(=O)C(=O)NCCOc1ccccc1	CAL PDZ FP-2 45.9
C[N+]1=C(/C=C/Nc2ccccc2Cl)C(C)(C)c2ccccc21	none
O=C(Cn1[nH]c(=O)c2ccccc2c1=O)OCC(=O)N1CCCc2ccccc21	CAL PDZ FP-2 69
Cc1ccnc2c1ccc1c(C)ccnc12	ARNT TACC3 PPI 70 (no result: DDE Tn7 FP inh, DDE Tn6 FP inh)
CCN1CCN(C(c2cc(OC)ccc2OC)c2nnnn2Cc2ccccc2)CC1 (stereo not given)	CAL PDZ FP-2 54
O=C(NCCN1CCOCC1)C(=O)NCC1OCCN1S(=O)(=O)c1ccc(F)cc1 (stereo not given)	CAL PDZ FP-2 83
Cc1cc(C)nc(Nc2nc(-c3ccccc3)cs2)n1	none
O=C(CNC(=O)c1ccccc1)OCC(=O)c1ccccc1Cl	CAL PDZ FP-2 49
O=C(Nc1cc(F)ccc1F)N1C[C@H]2[C@@H](c3ccccc31)[C@H](CO)N2Cc1cccnc1	none (no result: DDE Tn7 FP inh, CAL PDZ FP-1, GRK2 aptamer HTS, CAL PDZ FP-2, DDE Tn6 FP inh)
C[C@@H]1CN([C@@H](C)CO)C(=O)c2cc(NC(=O)CCC(F)(F)F)ccc2O[C@@H](C)CCCCO[C@@H]1CN(C)Cc1ccncc1	none (no result: DDE Tn7 FP inh, CAL PDZ FP-1, GRK2 aptamer HTS, CAL PDZ FP-2, DDE Tn6 FP inh)
C[C@@H]1CN([C@H](C)CO)C(=O)c2cc(-c3cccc(C#N)c3)cnc2O[C@@H]1CN(C)Cc1cccnc1	none (no result: DDE Tn7 FP inh, CAL PDZ FP-1, GRK2 aptamer HTS, CAL PDZ FP-2, DDE Tn6 FP inh)
O=C(C[C@H]1CC[C@@H]2[C@H](COC[C@@H](O)CN2Cc2ccc(Oc3ccccc3)cc2)O1)N1CCN(c2ccccc2)CC1	none (no result: DDE Tn7 FP inh, CAL PDZ FP-1, GRK2 aptamer HTS, CAL PDZ FP-2, DDE Tn6 FP inh)
CCNC(=S)N(CCc1ccc(OC)c(OC)c1)Cc1cc2cc(OC)ccc2[nH]c1=O	CAL PDZ FP-2 57
Cc1cccc(NC(=O)c2ccccc2SCc2ccc(F)cc2)n1	CAL PDZ FP-2 60 (no result: ARNT TACC3 PPI)
CCc1ccc(NC(=S)NCc2ccccc2)cc1	CAL PDZ FP-2 48.7
COc1ccc(C(=O)NCC(=O)OCc2c(Cl)cccc2Cl)cc1OC	none (no result: GRK2 aptamer HTS)
Cc1c(C2Nc3ccccc3NC3=C2C(=O)CC(C)(C)C3)cnn1C (stereo not given)	DDE Tn7 FP inh 15
CCCCCCCCN1C(=O)[C@@H](CC(=O)NCCc2ccccc2OC)C[C@@]2(C(=O)OC)C1=C[C@H](C(C)(C)C)O[C@@H]2C	none (no result: ARNT TACC3 PPI, CAL PDZ FP-1, GRK2 aptamer HTS, CAL PDZ FP-2)
COc1ccc(NC(=O)CSc2cccc3cccnc23)c(OC)c1	none
CCOC(=O)c1cnc2ncnn2c1N	CAL PDZ FP-2 51.5
O=C(C[C@@H]1CC[C@H]2[C@@H](COC[C@H](O)CN2Cc2cccc(C(F)(F)F)c2)O1)NCc1ccccc1	none (no result: DDE Tn7 FP inh, CAL PDZ FP-1, GRK2 aptamer HTS, CAL PDZ FP-2, DDE Tn6 FP inh)
C[C@H](CO)N1C[C@H](C)[C@H](CN(C)C(=O)Nc2ccccc2)OCCCC[C@H](C)Oc2ccc(NS(C)(=O)=O)cc2C1=O	none (no result: DDE Tn7 FP inh, CAL PDZ FP-1, GRK2 aptamer HTS, CAL PDZ FP-2, DDE Tn6 FP inh)
CN(C)C(=O)C[C@H]1CC[C@H]2[C@@H](COC[C@H](O)CN2CC2CCCC2)O1	none (no result: DDE Tn7 FP inh, CAL PDZ FP-1, GRK2 aptamer HTS, CAL PDZ FP-2, DDE Tn6 FP inh)
CCc1ccc(CN(C)C(C)C(=O)NCc2ccccc2)cc1 (stereo not given)	CAL PDZ FP-2 51.5 (no result: CAL PDZ FP-1)
COC(=O)c1cccc(Cn2cc([N+](=O)[O-])cn2)c1	none (no result: DDE Tn7 FP inh, ARNT TACC3 PPI, CAL PDZ FP-1, CAL PDZ FP-2, DDE Tn6 FP inh)
COC(=O)C[C@H]1CC[C@@H](NS(=O)(=O)c2ccc(OC)cc2)[C@H](CO)O1	ARNT TACC3 PPI 48 (no result: DDE Tn7 FP inh, CAL PDZ FP-1, GRK2 aptamer HTS, CAL PDZ FP-2, DDE Tn6 FP inh)
O=C1CSc2ccc(C(=O)Nc3cccc(S(=O)(=O)Nc4ccc(Br)cc4)c3)cc2N1	DDE Tn6 FP inh active
COc1cccc(S(=O)(=O)N[C@H]2CC[C@@H](CC(=O)NCc3ccc(Cl)cc3)O[C@H]2CO)c1	ARNT TACC3 PPI 36 (no result: DDE Tn7 FP inh, CAL PDZ FP-1, GRK2 aptamer HTS, CAL PDZ FP-2, DDE Tn6 FP inh)
COc1ccc2c(n1)Sc1nc3ccccc3nc1N2	ARNT TACC3 PPI 8.9
Cc1ccc(S(=O)(=O)N2CCCCC2)cc1NC(=O)CCN1C(=O)C2CC=CCC2C1=O (stereo not given)	none (no result: ARNT TACC3 PPI)
CN(CC(=O)Nc1ccc(S(=O)(=O)N2CCCC2)cc1)CC(=O)Nc1ccc(F)c(F)c1F	none
O=C(NCCCN1CCOCC1)C(=O)NCC1OCCN1S(=O)(=O)c1ccc(F)cc1 (stereo not given)	none
O=C(O)Cc1ccc2c(c1)Cc1cccnc1O2	none (no result: ARNT TACC3 PPI, CAL PDZ FP-1, GRK2 aptamer HTS, CAL PDZ FP-2)
CCOC(=O)C(Cc1ccccc1)c1ccnc2ncnn12 (stereo not given)	CAL PDZ FP-2 34.0
COc1ccc2c(CCNC(N)=S)c[nH]c2c1	none
CCCN1C[C@@H](C)[C@H](OC)CN(C)C(=O)c2ccc(NC(=O)C3CCC3)cc2OC[C@@H]1C	none (no result: DDE Tn7 FP inh, CAL PDZ FP-1, GRK2 aptamer HTS, CAL PDZ FP-2, DDE Tn6 FP inh)
CO[C@@H]1CN(C)C(=O)c2ccc(NC(C)=O)cc2OC[C@@H](C)N(C(=O)c2ccccc2F)C[C@H]1C	none (no result: DDE Tn7 FP inh, CAL PDZ FP-1, GRK2 aptamer HTS, CAL PDZ FP-2, DDE Tn6 FP inh)
CO[C@H]1CN(C)C(=O)c2ccc(NS(=O)(=O)c3ccc(Oc4ccccc4)cc3)cc2OC[C@@H](C)NC[C@@H]1C	none (no result: DDE Tn7 FP inh, CAL PDZ FP-1, GRK2 aptamer HTS, CAL PDZ FP-2, DDE Tn6 FP inh)
CCOC(=O)C1CCCN(S(=O)(=O)c2ccc(C)cc2)C1 (stereo not given)	none
CCOC(=O)C1CCCN(S(=O)(=O)c2ccc(Cl)nc2)C1 (stereo not given)	CAL PDZ FP-2 46.5
O=C(COC(=O)c1ccccn1)Nc1ccc2c(c1)OCCO2	CAL PDZ FP-2 56.3
CCCNC(=O)C[C@@H]1C[C@H]2c3cc(NC(=O)c4ccc5c(c4)OCO5)ccc3O[C@H]2[C@H](CO)O1	none (no result: DDE Tn7 FP inh, CAL PDZ FP-1, GRK2 aptamer HTS, CAL PDZ FP-2, DDE Tn6 FP inh)
CCN(Cc1ccc(N(C)C)cc1)C(C)C(=O)Nc1ccc(S(=O)(=O)N2CCCC2)cc1 (stereo not given)	CAL PDZ FP-2 60 (no result: ARNT TACC3 PPI)
CCN(CC)c1ccc(C=Nn2c(C)nnc2C)cc1	none (no result: ARNT TACC3 PPI, CAL PDZ FP-1, GRK2 aptamer HTS, CAL PDZ FP-2)
CCCN1CCC(NC(=O)Nc2cc(Cl)ccc2OC)CC1	CAL PDZ FP-2 36

Source: PubChem BioAssay
